Cneo AK release: causes C. neoformans cell lysis. adenylate kinase release luminescence, 4 h; normalised: neutral wells 0, clomiphene wells 100. lysis activity, % at 15 µM. 360,000 compounds, 0.2% hits. AID 651654;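 active = mean lysis activity across replicates of at least 80%, whatever share of replicates individually reach that level; inactive = mean lysis activity below 80%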
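Material: C. neoformans cells; Schedule: 4 h static compound exposure, 37 °C, read 1 h post-reagent; Measured by: adenylate kinase release luminescence; Read-out: signal increase indicating cell lysis; Controls: Clomiphene as positive lysis control.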
PglD DTNB: blocks C. jejuni PglD acetyltransferase activity; 360,000 compounds, 0.098% hits; inhibition, % at 12.5 µM; purified PglD enzyme, DTNB colorimetric CoA detection; AID 602405; in the data active = inhibition above about 16%, passing the limit was not always enough
RAD54 inh: inhibitors of human RAD54 branch migration. RAD54 Holliday junction branch migration, FAM/BHQ fluorescence. inhibition, % at 10.4 µM. 360,000 compounds, 0.14% hits. AID 602329;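 active = mean normalized replicate activity at least 40 and at least half of replicates scoring 40 or more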;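 also: 0% = median of neutral control wells and 100% = median of positive control wells; inhibitors cause a drop in the FAM fluorescence signal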
rRNA inh HTS: inhibitors of bacterial rRNA selective over humanized ribosomes | E. coli WT GFP vs humanized-ribosome RFP mutants, fluorescence, 24 h; active compounds read low; DMSO median 0, no signal -100 | GFP signal change (wild-type ribosome), % (concentration not given with the values) | 350,000 compounds, 1.6% hits | AID 720706;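 active = significant combined selectivity score with lowered wild-type GFP, culture density cut under 30%, mutant RFP and density less affected; inactive = any of these conditions unmet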
RAD52 anneal inh: inhibitors of human RAD52 DNA annealing. 360,000 compounds, 0.46% hits. AID 651710. P43351. inhibition, % at 18.7 µM. recombinant RAD52 DNA annealing, FRET fluorescence;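 active = every replicate showing at least 50% inhibition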
Target sequence (P43351 whole entry, looked up): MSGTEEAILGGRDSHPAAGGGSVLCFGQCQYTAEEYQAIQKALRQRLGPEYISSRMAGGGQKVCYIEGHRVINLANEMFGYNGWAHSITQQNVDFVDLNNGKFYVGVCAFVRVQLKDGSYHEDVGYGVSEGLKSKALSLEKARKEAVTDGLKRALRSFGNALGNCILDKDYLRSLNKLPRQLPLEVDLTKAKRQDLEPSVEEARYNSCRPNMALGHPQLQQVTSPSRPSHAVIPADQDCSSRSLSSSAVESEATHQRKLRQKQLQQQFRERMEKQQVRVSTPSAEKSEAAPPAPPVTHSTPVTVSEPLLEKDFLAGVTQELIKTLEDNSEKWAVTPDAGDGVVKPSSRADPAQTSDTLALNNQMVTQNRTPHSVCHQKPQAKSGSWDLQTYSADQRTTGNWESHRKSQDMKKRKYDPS
RAD52 DNA ctr: binds DNA, flagging false RAD52 inhibitor hits; AC50, µM; Salmon sperm DNA/acridine orange FP displacement, DNA binding; shares compounds with RAD52 anneal inh; 1,000 compounds, 8% hits; AID 652128;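 active = fitted half-maximal concentration for signal loss at or below twice the highest dose tested, in every separate run, actives reach about 64 µM in these data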
Starred values were filed as active, the others as inactive; i = inactive; ? = inconclusive; . = no result shown; ! = repeats disagree. Compounds with a hit are over-represented: about 1.9% of the library has one in this group of screens.

SMILES	Cneo AK release	PglD DTNB	RAD54 inh	rRNA inh HTS	RAD52 anneal inh	RAD52 DNA ctr
C[C@H]1CN([C@@H](C)CO)S(=O)(=O)c2ccc(C#Cc3ccccc3F)cc2O[C@H]1CN(C)CC1CC1	6	0	-6	-3	-10	.
CCCCNC(=S)Nc1ccc2nc(N3CCN(CC)CC3)cc(C)c2c1	1	-5	30	4	57*	i
CCc1cc(C(=O)Nc2cc(S(=O)(=O)N(CC)CC)ccc2N2CCN(C)CC2)sc1C	4	-1	-1	3	89*	i
Cn1c(C(=O)NCCCN2CCCCCC2)cc2c(=O)n(C)c3ccccc3c21	1	8	44	-13	52*	i
Cc1ccc(NCCN(C)C)c2c(=O)c3cc(O)ccc3sc12	.	.	.	-56	84*	12µM*
CCCC(=O)Nc1ccc2c(c1)OC[C@H](C)N(C(=O)c1ccccc1F)C[C@@H](C)[C@@H](OC)CN(C)C2=O	.	.	.	3	.	.
COc1ccc(CN(C)C[C@@H]2OCCCC[C@H](C)Oc3ccc(NC(=O)c4ccncc4)cc3C(=O)N([C@H](C)CO)C[C@@H]2C)cc1	0	-1	-3	1	1	.
CN(C)CCCNC(=O)C[C@H]1C[C@H](C(=O)N2CCOCC2)[C@@]2(CCC3CCCC3)c3[nH]c4cc(-c5ccco5)ccc4c3CCN2C1=O	12	8	29	-18	52*	i
COc1cccc(-c2ccc(C3[C@H]4CNC[C@@H]3N4Cc3ccc(F)cc3)cc2)c1 (stereo not given in full)	.	.	.	0	20	.
O=C(Nc1cccc(C(=O)Nc2cccc(Br)c2)c1)c1ccccc1	-1	-1	-3	-23	94*	i
CCC(=O)NC(c1ccc(C)cc1)c1cc([N+](=O)[O-])c2cccnc2c1O (stereo not given)	5	-3	-2	.	.	.
CCCC#Cc1cnc2c(c1)C(=O)N([C@@H](C)CO)C[C@H](C)[C@@H](CN(C)C(=O)C1CCCCC1)O2	.	.	.	4	.	.
C[C@@H]1CCCCO[C@H](CN(C)Cc2ccc(C(=O)O)cc2)[C@H](C)CN([C@@H](C)CO)C(=O)c2cc(NS(=O)(=O)c3cn(C)cn3)ccc2O1	1	-3	-1	3	.	.
N[C@@H](CO)c1cn([C@@H](Cc2cc3ccccc3[nH]2)C(=O)N2CCNCC2)nn1	2	-5	34	11	93*	i
CNC[C@H]1Oc2ccc(NS(=O)(=O)c3cccs3)cc2CC(=O)N([C@@H](C)CO)C[C@H]1C	3	5	7	3	7	.
CC(=O)Nc1ccc(CNc2nc(NC(C)C)nc3cc(-c4ccccc4)sc23)cc1	0	2	-7	-60	97*	i
COc1ccc(C2CC(c3cccc(OC)c3)n3nc(N)nc3N2)cc1 (stereo not given)	-1	-3	-7	11	-7	.
Cc1cc(C)c2sc(N(CCCN(C)C)C(=O)CN3C(=O)c4ccccc4C3=O)nc2c1	4	2	41	-5	67*	i
CN(C)CCCn1c(=S)[nH]c2sc3c(c2c1=O)CCCC3	-1	-6	11	-6	97*	i
COc1ccc(CN(C)C[C@@H]2Oc3ccc(NC(=O)CCCCCC(=O)Nc4ccccc4N)cc3CC(=O)N([C@H](C)CO)C[C@H]2C)cc1	.	.	.	0	0	.
C[C@@H]1CN([C@@H](C)CO)S(=O)(=O)c2ccc(-c3cccc(C#N)c3)cc2O[C@H]1CN(C)C(=O)c1ccc(F)cc1	-1	-1	-1	-11	0	.
COc1ccc(NC(=O)Nc2ccc3c(c2)C(=O)N([C@@H](C)CO)C[C@H](C)[C@H](CN(C)Cc2ccncc2)O3)cc1	0	7	-8	-2	3	.
NC1(N2SC(S)=C3CCCC=C32)CCCCC1	.	.	.	-46	86*	i
CN(C)C(=O)c1cccc(-c2ccc3c(c2)[C@H]2[C@H](CCN2Cc2ccccc2F)[C@@H](CO)N3)c1	-22	-2	-9	2	.	.
COc1ccc(CN(C)C[C@H]2OCCCC[C@H](C)Oc3ccc(NS(=O)(=O)c4ccc(OC)cc4)cc3C(=O)N([C@H](C)CO)C[C@@H]2C)cc1	3	2	11	1	.	.
SMILES	Cneo AK release	PglD DTNB	RAD54 inh	rRNA inh HTS	RAD52 anneal inh	RAD52 DNA ctr
Cc1cc(C)c2nc(C)cc(N/N=C/c3ccc(O)cc3)c2c1	0	-13	119*	-31	94*	?
O=C(NCC1CCCO1)c1nnc(Cc2ccc(F)cc2)o1 (stereo not given)	0	1	3	4	53*	i
COc1ccccc1CNc1nc(NCc2ccc(NC(C)=O)cc2)c2sccc2n1	0	-4	4	-26	51*	i
C[C@@H]1NC(=O)[C@H](CCCN=C(N)N)NC(=O)c2cc([N+](=O)[O-])cc(I)c2NCCC[C@@H](C(N)=O)NC1=O	1	1	17	6	86*	i
C/C(=N\NC(=O)Nc1ccccc1)c1ccccc1	-2	5	-6	5	100*	i
O=C(N/N=C/c1cn(CCOc2ccccc2)c2ccccc12)c1ccncc1	1	-2	7	.	.	.
O=C(NN=Cc1ccccc1O)C1CC1	7	-2	-6	7	-8	.
CCN1CCN(Cc2ccc(NC(=O)c3ccc(C)c(NC(=O)c4cccc5[nH]ccc45)c3)cc2C(F)(F)F)CC1	4	3	7	-26	89*!	i
COc1ccc(OC)c(N/C(N)=N/c2nc(C)cc(C)n2)c1	-2	1	-4	9	50*	i
c1ccc(-c2cc(NCCN3CCCCC3)c3ccccc3n2)cc1	-1	10	106*	20	89*	i
COc1ccc2c3c(n(C)c2c1)[C@H](CO)N(C(=O)c1cccc(F)c1)CC31CN(CC2CC2)C1	.	.	.	0	12	.
O=C(NCCO)C(c1ccccc1)c1ccccc1	4	1	-5	.	.	.
COc1ccc(-c2cc(=O)oc3c(C)c(O)c(CN(C)C)cc23)cc1	-6	5	7	.	.	.
CN1/C(=C/C=C/c2n(C)c3cc([N+](=O)[O-])c([N+](=O)[O-])cc3[n+]2C)C(C)(C)c2ccccc21	-2	-6	32	-59*	61*	38µM*
C=CC[N@@+]12CC[C@]34c5ccccc5N5/C=C6\C7N(/C=C(\C53)[C@@H](C[C@@H]41)/C(=C/CO)C2)c1ccccc1[C@@]71CC[N@@+]2(CC=C)C/C(=C\CO)[C@@H]6C[C@@H]12 (stereo not given in full)	-1	-6	3	-9	69*	i
NCCCC[C@@H]1NC(=O)c2cc([N+](=O)[O-])cc(F)c2NCCCC[C@@H](C(N)=O)NC(=O)CNC1=O	-1	-13	29	-2	-198	.
CCOC(=O)c1c(NC(C)=O)sc2c(OCCN(CC)CC)c(Br)ccc12	.	.	.	-29	61*	i
COc1ccc(NC(=O)N2CCCCN3[C@H](CO)[C@H](c4ccc(C5=CCCC5)cc4)[C@H]3C2)cc1	-1	5	3	.	34	.
